Source: ChEMBL document CHEMBL1759961, “Alkyl piperidine and piperazine hydroxamic acids as HDAC inhibitors” (Bioorg Med Chem Lett, 2011)

How the values were obtained:
[1] = target: T1, Histone deacetylase (Homo sapiens) (UniProt Q13547+O15379+Q9UBN7+Q92769+Q9UQL6+Q8WUI4+Q9BY41+Q96DB2+P56524+Q9UKV0+Q969S8); details: HeLa, at 0.1 µM
[2] = target: T1, Histone deacetylase (Homo sapiens); details: HeLa, at 1 µM
[3] = target: T1, Histone deacetylase (Homo sapiens); details: HeLa, at 10 µM
[4] = target: T1, Histone deacetylase (Homo sapiens); test: Inhibition of HDAC in human HeLa cells at 50 uM by fluorescent activity assay; format: cell-based
Procedure, shortened: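 HDAC activity was measured with a commercial fluorescent kit using Fluor de Lys substrate plus developer. Compounds were dissolved in DMSO and stored at -80 °C. Fluorophore release was read at excitation 335 nm and emission 460 nm. All experiments were run in triplicate.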

HCT-116 = test: Antiproliferative activity against human HCT116 cells after 5 days by Alamar blue assay; format: functional, cell-based; details: HCT-116, 120 h
Histone deacetylase = test: Inhibition of HDAC in human HeLa cells by fluorescent activity assay; format: cell-based

Row | SMILES | inhibition [1] | inhibition [2] | inhibition [3] | inhibition [4] | IC50 (HCT-116) | IC50 (Histone deacetylase)
1 | O=C(CCC1CCN(S(=O)(=O)Cc2ccccc2)CC1)NO | 8% | 33% |  |  |  | 
2 | O=C(CCCN1CCN(C(=O)Cc2ccccc2)CC1)NO |  |  | 28% | 52% |  | 
3 | O=C(NO)C1CCN(C(=O)c2ccccc2)CC1 |  |  | 0% | 16% |  | 
4 | O=C(CN1CCN(C(=O)Cc2ccccc2)CC1)NO |  |  | 6% | 19% |  | 
5 | O=C(CCCC1CCN(C(=O)Cc2ccccc2)CC1)NO | 36% | 72% | 80% | 85% | 5100 nM | 260 nM
6 | O=C(CCCCC1CCN(C(=O)Cc2ccccc2)CC1)NO | 11% | 54% |  |  |  | 
7 | O=C(CCC1CCN(C(=O)Cc2ccccc2)CC1)NO | 2% | 24% |  |  |  | 
8 | O=C(CCCCC1CCN(C(=O)NCc2ccccc2)CC1)NO | 18% | 49% |  |  |  | 
9 | O=C(CCN1CCN(S(=O)(=O)Cc2ccccc2)CC1)NO |  |  | 1% | 38% |  | 
10 | O=C(CCCC1CCN(C(=O)Nc2ccccc2)CC1)NO | 53% | 81% | 86% |  | 700 nM | 100 nM
11 | O=C(CC1CCN(C(=O)Cc2ccccc2)CC1)NO |  |  | 39% | 61% |  | 
12 | O=C(CCN1CCN(C(=O)Cc2ccccc2)CC1)NO |  |  | 0% | 2% |  | 
13 | O=C(CCCCC1CCN(S(=O)(=O)c2ccccc2)CC1)NO | 13% | 45% |  |  |  | 
14 | O=C(CC1CCN(S(=O)(=O)Cc2ccccc2)CC1)NO |  |  | 21% | 22% |  | 
15 | O=C(CCC1CCN(S(=O)(=O)c2ccccc2)CC1)NO | 9% | 33% |  |  |  | 
16 | O=C(NO)C1CCN(C(=O)Cc2ccccc2)CC1 |  |  | 33% | 65% |  | 
17 | O=C(NO)C1CCN(S(=O)(=O)c2ccccc2)CC1 |  |  | 29% | 50% |  | 
18 | O=C(NO)C1CCN(S(=O)(=O)Cc2ccccc2)CC1 |  |  | 1% | 33% |  | 
19 | O=C(CCCCCC1CCN(C(=O)Nc2ccccc2)CC1)NO | 16% | 54% |  |  |  | 
20 | O=C(CCCC1CCN(S(=O)(=O)Cc2ccccc2)CC1)NO | 12% |  |  | 77% | 3200 nM | 840 nM

Row | SMILES | inhibition [1] | inhibition [2] | inhibition [3] | inhibition [4] | IC50 (HCT-116) | IC50 (Histone deacetylase)
21 | O=C(CCCCN1CCN(S(=O)(=O)Cc2ccccc2)CC1)NO | 4% | 9% |  |  |  | 
22 | O=C(CCN1CCN(C(=O)c2ccccc2)CC1)NO | 3% | 3% |  |  |  | 
23 | O=C(CC1CCN(C(=O)c2ccccc2)CC1)NO |  |  | 7% | 41% |  | 
24 | O=C(CCCN1CCN(S(=O)(=O)c2ccccc2)CC1)NO |  |  | 30% | 50% |  | 
25 | O=C(CCCCC1CCN(C(=O)c2ccccc2)CC1)NO | 12% | 44% |  |  |  | 
26 | O=C(CCCC1CCN(S(=O)(=O)c2ccccc2)CC1)NO |  |  |  |  | 2700 nM | 540 nM
27 | O=C(CCC1CCN(C(=O)c2ccccc2)CC1)NO | 11% | 30% |  |  |  | 
28 | O=C(CCCCC1CCN(C(=O)Nc2ccccc2)CC1)NO | 23% | 63% |  |  |  | 
29 | O=C(CCCCCC1CCN(C(=O)NCc2ccccc2)CC1)NO | 20% | 62% |  |  |  | 
30 | O=C(CCCCN1CCN(C(=O)c2ccccc2)CC1)NO | 3% | 9% |  |  |  | 
31 | O=C(CCCN1CCN(S(=O)(=O)Cc2ccccc2)CC1)NO |  |  | < 10% | 19% |  | 
32 | O=C(CCCC1CCN(C(=O)NCc2ccccc2)CC1)NO | 59% | 69% | 86% |  | 300 nM | 90 nM
33 | O=C(CCCCN1CCN(C(=O)Cc2ccccc2)CC1)NO | 19% | 40% |  |  |  | 
34 | O=C(CCCC1CCN(C(=O)c2ccccc2)CC1)NO | 11% |  | 69% | 77% | 17200 nM | 1390 nM
35 | O=C(CC1CCN(S(=O)(=O)c2ccccc2)CC1)NO |  |  | 41% | 68% |  | 
36 | O=C(CCCCN1CCN(S(=O)(=O)c2ccccc2)CC1)NO | 9% | 12% |  |  |  | 
37 | O=C(CN1CCN(S(=O)(=O)Cc2ccccc2)CC1)NO |  |  | 16% | 51% |  | 
38 | O=C(CN1CCN(S(=O)(=O)c2ccccc2)CC1)NO |  |  | 3% | 10% |  | 
39 | O=C(CCCN1CCN(C(=O)c2ccccc2)CC1)NO |  |  | 13% | 30% |  | 
40 | O=C(CCN1CCN(S(=O)(=O)c2ccccc2)CC1)NO |  |  | 14% | 44% |  | 
